{
  "source": "paper PMC9948766",
  "about": "(Science translational medicine, 2022)",
  "key": {"[1]": {"tested_on": "mouse models of myocardial infarction", "conditions": "cited from earlier work"}, "[2]": {"conditions": "humans, intravenous injection; cited from earlier work"}, "[3]": {"assay": "Pharmacokinetics and biodistribution of ^125I-RLX after intraarticular injection", "parameters": "species or system Sprague Dawley rats", "conditions": "rat, in vivo"}, "[4]": {"assay": "Circular dichroism of RLX secondary structure", "type": "physicochemical"}, "[5]": {"tested_on": "atraumatic rat model of shoulder arthrofibrosis", "assay": "Histological assessment of rat shoulder joints", "type": "in vivo, Sprague Dawley rats", "method_in_brief": "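Female Sprague Dawley rats with contracted shoulders receiving intraarticular doses (repeated 2 μg/kg injections or saline; or single 10 μg/kg microparticles or unloaded particles at equivalent PLGA mass) from remobilization. Joints fixed and decalcified at 14 or 56 days; coronal sections stained with H&E, Masson's Trichrome, Safranin O. Immune activation scored on H&E; axillary pouch thickness measured; n=5; mean ± STDev; ANOVA.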"}, "[6]": {"conditions": "cited from earlier work"}},
  "note": "Read-outs that look alike come from different tables or passages of the source.",
  "data": [
    {"substance": "human relaxin-2 [RLX]", "values": [
      {"measurement": "bioactive average plasma exposure concentration, Cavg", "setting": "[1]", "value": "20 to 40", "unit": "ng/mL"},
      {"measurement": "half-life", "setting": "[2]", "value": 1.6, "unit": "h"},
      {"measurement": "CL", "setting": "[3]", "value": "20.6 (15.1, 31.8) (mL/kg)·hr"},
      {"measurement": "average plasma exposure, Cavg", "setting": "[3]", "value": 2.05, "unit": "ng/mL/h"},
      {"measurement": "clearance at the time of dose re-administration", "setting": "[3]", "value": "> 99", "unit": "%"},
      {"measurement": "maximum plasma exposure, Cmax", "setting": "[3]", "value": 16, "unit": "ng/mL"},
      {"measurement": "t1/2-α", "setting": "[3]", "value": "0.954 (0.852, 1.15) h"},
      {"measurement": "t1/2-α (effective synovial half-life)", "setting": "[3]", "value": "0.305 (0.280, 0.346) h"},
      {"measurement": "alpha helical structure (CD) after encapsulation processing", "setting": "[4]; after organic solvents, mechanical and thermal forces of encapsulation", "value": "maintenance of the alpha helical structure"},
      {"measurement": "alpha helical structure (CD, negative peaks at 208 and 222 nm) after extended incubation", "setting": "[4]; long-term incubation at 37 °C", "value": "maintenance of the alpha helical structure"},
      {"measurement": "inflammatory infiltrate, histological scoring", "setting": "[5]; 14 days post-treatment, n=5", "value": "negligible inflammation"},
      {"measurement": "joint architecture", "setting": "[5]; 56 days after remobilization, H&E, Masson's Trichrome", "value": "restored delineation of the humeral head and glenoid surface, absence of fibrotic adhesions"},
      {"measurement": "inflammatory infiltrate, histological scoring", "setting": "[5]; 56 days post-treatment, n=5", "value": "negligible inflammation"},
      {"measurement": "synovial membrane thickness in the axillary pouch", "setting": "[5]; 56 days, n=5", "value": "restoration to baseline values"},
      {"measurement": "toxicological profile", "setting": "[6]; acute heart failure, 30 μg/kg/day continuous IV infusion over 48 hr", "value": "favorable toxicological profile"},
      {"measurement": "toxicological profile", "setting": "[6]; induction of labor, 75μg/kg/day continuous IV infusion over 24 hr", "value": "favorable toxicological profile"}
    ]}
  ]
}
